Laboratory results from PMC7327769 (Asian Journal of Pharmaceutical Sciences, 2019).

Key:
[1] = Solubility testing of saquinavir in oils, surfactants, and co-surfactants; assay type: physicochemical; details: 20 °C, 24 h
Procedure, shortened: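 Excess test compound added to each neat excipient and stirred magnetically. Content quantified by HPLC with UV detection at 240 nm (retention 3.8 min). Expressed as mg/g, mean ± standard deviation.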

[2] = after oral administration to HIV-infected patients; cited from earlier work

`CC(C)(C)NC(=O)[C@@H]1C[C@@H]2CCCC[C@@H]2CN1C[C@@H](O)[C@H](Cc1ccccc1)NC(=O)[C@H](CC(N)=O)NC(=O)c1ccc2ccccc2n1` [saquinavir, Saquinavir] gave a Solubility of saquinavir ([1]; in Capryol 90 (oil)) of 145 ± 12.6 mg/g, a Solubility of saquinavir ([1]; in Cremophor® EL (surfactant)) of 55 ± 5.0 mg/g and a Solubility of saquinavir ([1]; in Labrafac® CM10 (oil)) of 57 ± 4.2 mg/g. The Solubility of saquinavir ([1]; in Labrasol® (surfactant)) was 105 ± 5.0 mg/g, the Solubility of saquinavir ([1]; in PEG 400 (co-surfactant)) was 40 ± 3.4 mg/g and the Solubility of saquinavir ([1]; in Propylene glycol (co-surfactant)) was 228 ± 19.5 mg/g. It also gave a Solubility of saquinavir ([1]; in Transcutol® HP (co-surfactant)) of 158 ± 17.8 mg/g, a Solubility of saquinavir ([1]; in Triglyceride (oil)) of 1.9 ± 0.4 mg/g and a Solubility of saquinavir ([1]; in Tween® 80 (surfactant)) of 37 ± 4.3 mg/g. For the same molecule, the Solubility of saquinavir ([1]; in Water (aqueous phase)) was 2.2 ± 0.3 mg/g and the “time of the highest saquinavir concentration in plasma” value [2] was 2 to 4 h.
